# Data taken from ChEMBL document CHEMBL1130346, “A new rational hypothesis for the pharmacophore of the active metabolite of leflunomide, a potent immunosuppressive drug” (J Med Chem, 1997).
# pIC50: −log10 of the molar value.
# Assays:
# Mus musculus [1] = organism: Mus musculus; experiment: The compound was tested for in vitro mixed lymphocyte reaction.; format: functional, organism-based
# Procedure, shortened: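 Bidirectional murine MLR using BALB/c and DBA/2 splenocytes isolated on Ficoll-Hypaque. 5×10⁴ cells of each strain were cocultured in triplicate for 96 h with serial dilutions of compound (20 mM DMSO stock), with DMSO-matched controls. Medium was RPMI 1640 with 5% FBS. [³H]thymidine (1 µCi) was added for the last 18 h. IC50 is 50% inhibition of proliferation versus untreated cultures; at least three experiments.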
# [2] = In vitro inhibition of lymphocyte activated CD71 antigens induced by monoclonal antibody; format: functional, Homo sapiens
# Procedure, shortened: (§1)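 Human PBMC from healthy donors, separated on Ficoll-Hypaque, at 10⁶ cells/mL in RPMI 1640 with 10% FBS. Cells were incubated with test compounds and stimulated with an optimal concentration of anti-CD3 mAb OKT3 for 24 h at 37 °C in 5% CO₂. CD2, CD25 and CD71 were read by immunofluorescence staining and flow cytometry. IC50 values came from at least two experiments, which differed by less than 10%.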
# [3] = In vitro inhibition of lymphocyte activated CD25 antigens induced by monoclonal antibody; format: functional, Homo sapiens; procedure, shortened: as §1
# [4] = In vitro inhibition of lymphocyte activated CD2 antigens induced by monoclonal antibody; format: functional, Homo sapiens; procedure, shortened: as §1
# Mus musculus [5] = organism: Mus musculus; experiment: animal or person; settings: ip, read-out: Inhibition
# Mus musculus [6] = organism: Mus musculus; experiment: animal or person; settings: ip, read-out: Inhibition; remark: listed apart in the source
# Mus musculus [7] = experiment: Inhibition of paw edema formation in mouse after an ip dose of 10 mg/kg; Thickness of paw = 2.38+/-0.07 mm; format: functional; settings: route intraperitoneal
# [8] = In vitro inhibition of expression of lymphocyte activated CD71 antigens induced by monoclonal antibody; format: functional; settings: Homo sapiens; procedure, shortened: as §1
# Mus musculus [9] = experiment: Inhibition of paw edema formation in mouse after an peroral dose of 10 mg/kg; Thickness of paw =2.45+/-0.14 mm; format: functional; settings: route oral
# [10] = In vitro inhibition of expression of lymphocyte activated CD2 antigens induced by monoclonal antibody; format: functional; settings: Homo sapiens; procedure, shortened: as §1
# [11] = In vitro inhibition of expression of lymphocyte activated CD25 antigens induced by monoclonal antibody; format: functional; settings: Homo sapiens; procedure, shortened: as §1
pIC50 (Mus musculus [1]),pIC50 [2],pIC50 [3],pIC50 [4],pIC50 [8],pIC50 [10],pIC50 [11],Structure (SMILES),inhibition in vivo at 5 mg/kg (Mus musculus [5]) [%],inhibition in vivo at 50 mg/kg (Mus musculus [6]) [%],inhibition in vivo at 10 mg/kg (Mus musculus [7]) [%],inhibition in vivo at 10 mg/kg (Mus musculus [9]) [%]
4.15,4.11,4.02,4.04,,,,CCO/C(O)=C(/C(C)=O)C(=O)Nc1ccc(C(F)(F)F)cc1,,,,
,,,,,,,C/C=C/C[C@@H](C)[C@@H](O)[C@H]1C(=O)N[C@@H](CC)C(=O)N(C)CC(=O)N(C)[C@@H](CC(C)C)C(=O)N[C@@H](C(C)C)C(=O)N(C)[C@@H](CC(C)C)C(=O)N[C@@H](C)C(=O)N[C@H](C)C(=O)N(C)[C@@H](CC(C)C)C(=O)N(C)[C@@H](CC(C)C)C(=O)N(C)[C@@H](C(C)C)C(=O)N1C [CYCLOSPORINE],48,83,,
5.78,5.36,5.62,5.52,,,,O=C(Nc1ccc(C(F)(F)F)cc1)c1ccccc1O,,,43,
4.92,4.73,4.74,4.82,,,,CC(O)=C(C(=O)Nc1ccc(C(F)(F)F)cc1)C(=O)Nc1ccc(C(F)(F)F)cc1,,,,
5.47,4.18,4.83,4.86,,,,O=C1CCC(O)=C1C(=O)Nc1ccc(C(F)(F)F)cc1,,,,
5.90,4.96,5.54,5.54,,,,O=C1CCCC(O)=C1C(=O)Nc1ccc(C(F)(F)F)cc1,,,,
4.34,< 4.00,< 4.00,4.02,,,,O=C1COC(O)=C1C(=O)Nc1ccc(C(F)(F)F)cc1,,,,
4.38,4.13,4.05,4.29,,,,C/C(O)=C(\C#N)C(=O)Nc1ccc(C(F)(F)F)cc1 [TERIFLUNOMIDE],,,,
5.02,,,,< 4.00,3.90,3.89,Cc1oncc1C(=O)Nc1ccc(C(F)(F)F)cc1 [LEFLUNOMIDE],,,,45
